In ChEMBL document CHEMBL2093137, “WHO-TDR NTD Screening”:
Converted amounts (≈) assume the structure as drawn.

Experiments:
[1] = WHO-TDR: Cytotoxicity; assay type: toxicity, cell-based; settings: human, MRC5 cells
Schistosoma mansoni = test: WHO-TDR: Schistosomiasis; assay type: functional; design: concentration or dose not given beside the values
Procedure, shortened: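 In this whole-organism assay, larval and/or adult worms of Schistosoma mansoni (Puerto Rican strain) were exposed to compounds from a diverse Life Chemicals library of 10,000 members. A reference drug served as positive control. Activity is stated as percent inhibition and IC50.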

Trypanosoma cruzi = test: WHO-TDR: Chagas disease; assay type: functional, organism-based, Homo sapiens; settings: MRC5
Procedure, shortened: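 Whole-organism screen of a 10,000-compound diverse library from Life Chemicals, filtered for drug-likeness and reactive groups, against intracellular amastigotes of Trypanosoma cruzi Tulahuen CL2 beta-galactosidase strain grown in MRC-5SV2 human lung fibroblast host cells. The assay followed previously published standard procedures, with a reference drug as positive control. Antiparasitic potency is reported as IC50.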

[2] = test system: Trypanosoma brucei brucei; test: WHO-TDR: Human African Trypanosomiasis (HAT); assay type: functional, organism-based; settings: Squib-427
Procedure, shortened: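 Values are IC50 figures for antiparasitic potency. They come from a whole-organism screen of 10,000 diverse Life Chemicals compounds against bloodstream-form Trypanosoma brucei (Squib 427 strain).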

Brugia malayi = test: WHO-TDR: Lymphatic Filariasis; assay type: functional; design: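 tested at 10 µM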
Procedure, shortened: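 In a whole-organism assay, Brugia malayi microfilariae were screened against a diverse Life Chemicals library that had been filtered for drug-likeness and reactive groups. That library comprised 10,000 compounds. Activity is expressed as percent inhibition and as IC50.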

Leishmania infantum = test: WHO-TDR: Leishmaniasis; assay type: functional, organism-based, Mus musculus; settings: Macrophage
Procedure, shortened: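 Values are IC50 figures for antiparasitic potency. They come from a whole-organism screen of a 10,000-compound diverse Life Chemicals library against Leishmania infantum MHOM/MA(BE)/67 amastigotes inside murine peritoneal macrophage host cells.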

Onchocerca ochengi = test: WHO-TDR: Onchocerciasis; assay type: functional; design: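 at 12.5 µM on microfilariae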
Procedure, shortened: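 Microfilariae of Onchocerca ochengi or Onchocerca lienalis, animal pathogens standing in for the human parasite, were exposed to compounds in a whole-organism screen. The compounds came from a 10,000-compound diverse Life Chemicals library filtered for drug-likeness and reactive groups. Results are expressed as percent inhibition and IC50.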

Plasmodium falciparum K1 = test: WHO-TDR: Malaria; assay type: functional, organism-based, Homo sapiens; settings: Erythrocyte
Procedure, shortened: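 Values are IC50 figures for antiplasmodial potency. They come from a whole-organism screen of 10,000 diverse Life Chemicals compounds against Plasmodium falciparum K1 growing inside human red blood cells, run by previously published standard procedures.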

SMILES | IC50 [2] | IC50 (Leishmania infantum) | IC50 (Plasmodium falciparum K1) | IC50 [1] | % Inhibition (Schistosoma mansoni) | IC50 (Trypanosoma cruzi) | % Inhibition (Brugia malayi) | % Inhibition (Onchocerca ochengi)
CC(C)(C)n1ncc2c(=O)n(CCC(=O)Nc3ccc4c(c3)OCO4)cnc21 | > 11.5 µg/mL | > 11.5 µg/mL | > 11.5 µg/mL | > 11.5 µg/mL | 100% | > 11.5 µg/mL | 20% | 0%
COc1ccc(-c2ccc(N3CCN(C(=O)c4c(F)cccc4F)CC3)nn2)cc1OC | > 13.2 µg/mL | 0.428 µg/mL (≈ 0.972 µM) | > 13.2 µg/mL | > 13.2 µg/mL | 8.3% | > 13.2 µg/mL | 0% | 0%
O=C(CSC1=Nc2cccnc2Nc2ccccc21)Nc1ccc(OC(F)(F)F)cc1 | > 13.3 µg/mL | > 13.3 µg/mL | 13.3 µg/mL (≈ 30 µM) | > 13.3 µg/mL | 0% | > 13.3 µg/mL | 0% | 100%
O=C(c1ccc(Cl)cc1Cl)N1CCN(c2ccc(Nc3cccnc3)nn2)CC1 | > 12.9 µg/mL | > 12.9 µg/mL | 7.24 µg/mL (≈ 16.9 µM) | > 12.9 µg/mL | 0% | 3.7 µg/mL (≈ 8.63 µM) | 0% | 100%
Cn1nccc1C(=O)Nc1nc2c(s1)CSc1ccccc1-2 | 0.315 µg/mL (≈ 0.959 µM) | 3.19 µg/mL (≈ 9.71 µM) | > 9.85 µg/mL | 0.145 µg/mL (≈ 0.442 µM) | 100% | 2.05 µg/mL (≈ 6.23 µM) | 0% | 100%
O=C(c1ccc(Br)o1)C1C(=O)N(c2ccccc2)N=C1c1ccccc1 (stereo unspecified) | 4.44 µg/mL (≈ 10.8 µM) | > 12.3 µg/mL | > 12.3 µg/mL | > 12.3 µg/mL | 0% | 5.34 µg/mL (≈ 13.1 µM) | 0% | 100%
COc1cccc(-c2cc(CC(=O)NCCC(C)C)no2)c1 | > 9.07 µg/mL | > 9.07 µg/mL | > 9.07 µg/mL | > 9.07 µg/mL | 0% | > 9.07 µg/mL | 0% | 100%
CCOC(=O)N1CCc2nc(NC(=O)CCCS(=O)(=O)c3ccc(F)cc3)sc2C1 | > 13.7 µg/mL | > 13.7 µg/mL | 6.65 µg/mL (≈ 14.6 µM) | > 13.7 µg/mL | 0% | > 13.7 µg/mL | 0% | 100%
Cc1ccc(C(=O)Nc2nnc(Cc3cccs3)o2)cc1C | 0.383 µg/mL (≈ 1.22 µM) | > 9.4 µg/mL | > 9.4 µg/mL | > 9.4 µg/mL | 25% | 3.01 µg/mL (≈ 9.61 µM) | 50% | 0%

More lines, main results first:

IC50 [2] | IC50 (Leishmania infantum) | IC50 (Plasmodium falciparum K1) | SMILES | IC50 [1] | % Inhibition (Schistosoma mansoni) | IC50 (Trypanosoma cruzi) | % Inhibition (Brugia malayi) | % Inhibition (Onchocerca ochengi)
> 12.7 µg/mL | > 12.7 µg/mL | 0.716 µg/mL (≈ 1.69 µM) | Cc1ccc(S(=O)(=O)N2CCN(c3ccc(Nc4cccnc4)nn3)CC2)c(C)c1 | 0.804 µg/mL (≈ 1.89 µM) | 0% | 3.91 µg/mL (≈ 9.21 µM) | 0% | 100%
> 11.8 µg/mL | > 11.8 µg/mL | > 11.8 µg/mL | COc1ccc(Cl)cc1NC(=O)CSc1ccc(NC(=O)C2CC2)nn1 | > 11.8 µg/mL | 33.3% | > 11.8 µg/mL | 0% | 100%
5.4 µg/mL (≈ 14.1 µM) | > 11.5 µg/mL | > 11.5 µg/mL | CS(=O)(=O)N1CCCCC1C(=O)Nc1nc(-c2ccc(F)cc2)cs1 (stereo unspecified) | > 11.5 µg/mL | 0% | 3.82 µg/mL (≈ 9.95 µM) | 0% | 100%
> 11.6 µg/mL | 0.376 µg/mL (≈ 0.97 µM) | > 11.6 µg/mL | O=S(=O)(c1cccnc1)N1CCN(c2ccc(-c3cccs3)nn2)CC1 | > 11.6 µg/mL | 0% | > 11.6 µg/mL | 50% | 0%
4.23 µg/mL (≈ 10.5 µM) | > 13.2 µg/mL | 0.793 µg/mL (≈ 1.96 µM) | O=C(c1cccs1)N(CCCn1ccnc1)c1nc2c(F)cc(F)cc2s1 | 8.75 µg/mL (≈ 21.6 µM) | 0% | 4.01 µg/mL (≈ 9.91 µM) | 0% | 100%
3.09 µg/mL (≈ 9.49 µM) | 3.09 µg/mL (≈ 9.49 µM) | 1.13 µg/mL (≈ 3.46 µM) | CC(C)CC(=O)N1CCN(c2ccc(-c3ccccn3)nn2)CC1 | 3.86 µg/mL (≈ 11.9 µM) | 25% | 0.763 µg/mL (≈ 2.34 µM) | 33.33% | 100%
1 µg/mL (≈ 2.37 µM) | 4.46 µg/mL (≈ 10.5 µM) | 0.163 µg/mL (≈ 0.386 µM) | CCc1ccc2nc(N(CCCn3ccnc3)C(=O)/C=C/c3cccs3)sc2c1 | 3.5 µg/mL (≈ 8.28 µM) | 0% | 0.399 µg/mL (≈ 0.944 µM) | 0% | 100%
4.67 µg/mL (≈ 10.5 µM) | > 14.4 µg/mL | 3.63 µg/mL (≈ 8.15 µM) | COc1ccc(Cl)c2sc(N(CCCn3ccnc3)C(=O)c3cccc(F)c3)nc12 | 4.08 µg/mL (≈ 9.16 µM) | 0% | 3.68 µg/mL (≈ 8.27 µM) | 0% | 100%
> 9.88 µg/mL | > 9.88 µg/mL | > 9.88 µg/mL | COc1ccc(-c2nnc(NC(=O)c3ccn(C)n3)o2)cc1OC | 1.41 µg/mL (≈ 4.28 µM) | 25% | > 9.88 µg/mL | 0% | 100%
> 11.4 µg/mL | > 11.4 µg/mL | 11.4 µg/mL (≈ 30 µM) | Cc1ccc(-c2nc(CSc3nc(O)cc(C(F)(F)F)n3)c(C)o2)cc1 | > 11.4 µg/mL | 0% | > 11.4 µg/mL | 20% | 100%
> 12.1 µg/mL | > 12.1 µg/mL | > 12.1 µg/mL | O=S(=O)(CCCOc1ccc2c(c1)OCO2)NCCc1c[nH]c2ccccc12 | > 12.1 µg/mL | 0% | 3.12 µg/mL (≈ 7.74 µM) | 0% | 100%
> 11.4 µg/mL | > 11.4 µg/mL | > 11.4 µg/mL | Cc1ccnc(Nc2ccc(NCCNC(=O)Nc3ccc(F)cc3)nn2)c1 | > 11.4 µg/mL | 0% | > 11.4 µg/mL | 0% | 100%
> 12.7 µg/mL | > 12.7 µg/mL | > 12.7 µg/mL | O=S(=O)(c1ccc(Cl)s1)N1CCN(c2ccc(-c3ccccn3)nn2)CC1 | > 12.7 µg/mL | 0% | 0.438 µg/mL (≈ 1.04 µM) | 0% | 0%
